# From ChEMBL document CHEMBL2202974 (J Med Chem, 2011)
# Experiments:
# [1] = Drug uptake in monkey caudate at 4.92 to 6.6 mCi, iv administered as bolus dose measured up to 20 mins by PET imaging analysis; type: ADME, organism-based, Macaca mulatta, Caudate nucleus; conditions: rhesus monkey, in vivo
# [2] = Drug uptake in monkey cerebellum at 4.92 to 6.6 mCi, iv administered as bolus dose measured at 90 mins by PET imaging analysis; type: ADME, organism-based, Macaca mulatta; conditions: rhesus monkey, in vivo
# [3] = Drug uptake in SB612111-pretreated monkey hypothalamus at 4.92 to 6.6 mCi, iv administered at 10 mins post SB612111-treatment measured from 10 to 90 mins by PET imaging analysis; type: ADME, organism-based, Macaca mulatta; conditions: rhesus monkey, in vivo
# [4] = Drug uptake in monkey lateral temporal cortex at 4.92 to 6.6 mCi, iv administered as bolus dose measured up to 20 mins by PET imaging analysis; type: ADME, organism-based, Macaca mulatta; conditions: rhesus monkey, in vivo
# [5] = Drug uptake in monkey cerebellum at 4.92 to 6.6 mCi, iv administered as bolus dose measured up to 20 mins by PET imaging analysis; type: ADME, organism-based, Macaca mulatta; conditions: rhesus monkey, in vivo
# [6] = Drug uptake in monkey hypothalamus at 4.92 to 6.6 mCi, iv administered as bolus dose measured at 90 mins by PET imaging analysis; type: ADME, organism-based, Macaca mulatta; conditions: rhesus monkey, in vivo
# [7] = Drug uptake in SB612111-pretreated monkey cerebellum at 4.92 to 6.6 mCi, iv administered at 10 mins post SB612111-treatment measured within 10 mins by PET imaging analysis; type: ADME, organism-based, Macaca mulatta; conditions: rhesus monkey, in vivo
# [8] = Drug uptake in SB612111-pretreated monkey hypothalamus at 4.92 to 6.6 mCi, iv administered at 10 mins post SB612111-treatment measured within 10 mins by PET imaging analysis; type: ADME, organism-based, Macaca mulatta; conditions: rhesus monkey, in vivo
# [9] = Drug uptake in monkey hypothalamus at 4.92 to 6.6 mCi, iv administered as bolus dose measured up to 20 mins by PET imaging analysis; type: ADME, organism-based, Macaca mulatta; conditions: rhesus monkey, in vivo
# [10] = Drug uptake in SB612111-pretreated monkey lateral temporal cortex at 4.92 to 6.6 mCi, iv administered at 10 mins post SB612111-treatment measured from 10 to 90 mins by PET imaging analysis; type: ADME, organism-based, Macaca mulatta; conditions: rhesus monkey, in vivo
# [11] = Drug uptake in monkey lateral temporal cortex at 4.92 to 6.6 mCi, iv administered as bolus dose measured at 90 mins by PET imaging analysis; type: ADME, organism-based, Macaca mulatta; conditions: rhesus monkey, in vivo
# [12] = Drug uptake in SB612111-pretreated monkey caudate at 4.92 to 6.6 mCi, iv administered at 10 mins post SB612111-treatment measured from 10 to 90 mins by PET imaging analysis; type: ADME, organism-based, Macaca mulatta, Caudate nucleus; conditions: rhesus monkey, in vivo
# [13] = Drug uptake in monkey amygdala at 4.92 to 6.6 mCi, iv administered as bolus dose measured at 90 mins by PET imaging analysis; type: ADME, organism-based, Macaca mulatta; conditions: rhesus monkey, in vivo
# [14] = Drug uptake in SB612111-pretreated monkey cerebellum at 4.92 to 6.6 mCi, iv administered at 10 mins post SB612111-treatment measured from 10 to 90 mins by PET imaging analysis; type: ADME, organism-based, Macaca mulatta; conditions: rhesus monkey, in vivo
# [15] = Drug uptake in SB612111-pretreated monkey lateral temporal cortex at 4.92 to 6.6 mCi, iv administered at 10 mins post SB612111-treatment measured within 10 mins by PET imaging analysis; type: ADME, organism-based, Macaca mulatta; conditions: rhesus monkey, in vivo
# [16] = Drug uptake in SB612111-pretreated monkey amygdala at 4.92 to 6.6 mCi, iv administered at 10 mins post SB612111-treatment measured within 10 mins by PET imaging analysis; type: ADME, organism-based, Macaca mulatta; conditions: rhesus monkey, in vivo
# [17] = Drug uptake in SB612111-pretreated monkey caudate at 4.92 to 6.6 mCi, iv administered at 10 mins post SB612111-treatment measured within 10 mins by PET imaging analysis; type: ADME, organism-based, Macaca mulatta, Caudate nucleus; conditions: rhesus monkey, in vivo
# [18] = Drug uptake in monkey caudate at 4.92 to 6.6 mCi, iv administered as bolus dose measured at 90 mins by PET imaging analysis; type: ADME, organism-based, Macaca mulatta, Caudate nucleus; conditions: rhesus monkey, in vivo
# [19] = Drug uptake in SB612111-pretreated monkey amygdala at 4.92 to 6.6 mCi, iv administered at 10 mins post SB612111-treatment measured from 10 to 90 mins by PET imaging analysis; type: ADME, organism-based, Macaca mulatta; conditions: rhesus monkey, in vivo
# [20] = Drug uptake in monkey amygdala at 4.92 to 6.6 mCi, iv administered as bolus dose measured up to 20 mins by PET imaging analysis; type: ADME, organism-based, Macaca mulatta; conditions: rhesus monkey, in vivo
# Brain [21] = test: Drug uptake in rat brain at 6 ug/ml, iv at 10 mins by LC/MS analysis; type: ADME, organism-based; conditions: in vivo
# Outline: (§1)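 Male Sprague-Dawley rats (230–280 g), non-anesthetised. Ligand in 25% β-cyclodextrin diluted to 6 μg/mL and given iv via tail vein at 0.5 mL/kg (3 μg/kg), n = 3–4 per group. Rats killed at 10, 20, 40 or 60 min. Hypothalamus and striatum extracted in acetonitrile/0.1% formic acid and quantified by LC-MS/MS against spiked brain standards. Result expressed as %SUV.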
# Brain [22] = test: Drug uptake in rat brain at 6 ug/ml, iv up to 1 hr by LC/MS analysis; type: ADME, organism-based; conditions: in vivo; outline: as §1
# Brain [23] = test: Drug uptake in rat brain at 6 ug/ml, iv after 1 hr by LC/MS analysis; type: ADME, organism-based; conditions: in vivo; outline: as §1
# [24] = Drug uptake in monkey lateral temporal cortex at 4.92 to 6.6 mCi, iv administered as bolus dose measured at 120 mins by PET imaging analysis; type: ADME, organism-based, Macaca mulatta; conditions: rhesus monkey, in vivo, 2 h
# [25] = Drug uptake in SB612111-pretreated monkey caudate at 4.92 to 6.6 mCi, iv administered at 10 mins post SB612111-treatment measured from 10 to 120 mins by PET imaging analysis; type: ADME, organism-based, Macaca mulatta, Caudate nucleus; conditions: rhesus monkey, in vivo
# [26] = Drug uptake in SB612111-pretreated monkey cerebellum at 4.92 to 6.6 mCi, iv administered at 10 mins post SB612111-treatment measured from 10 to 120 mins by PET imaging analysis; type: ADME, organism-based, Macaca mulatta; conditions: rhesus monkey, in vivo
# [27] = Drug uptake in monkey hypothalamus at 4.92 to 6.6 mCi, iv administered as bolus dose measured at 120 mins by PET imaging analysis; type: ADME, organism-based, Macaca mulatta; conditions: rhesus monkey, in vivo, 2 h
# [28] = Drug uptake in monkey amygdala at 4.92 to 6.6 mCi, iv administered as bolus dose measured at 120 mins by PET imaging analysis; type: ADME, organism-based, Macaca mulatta; conditions: rhesus monkey, in vivo, 2 h
# [29] = Drug uptake in SB612111-pretreated monkey amygdala at 4.92 to 6.6 mCi, iv administered at 10 mins post SB612111-treatment measured from 10 to 120 mins by PET imaging analysis; type: ADME, organism-based, Macaca mulatta; conditions: rhesus monkey, in vivo
# [30] = Drug uptake in monkey cerebellum at 4.92 to 6.6 mCi, iv administered as bolus dose measured at 120 mins by PET imaging analysis; type: ADME, organism-based, Macaca mulatta; conditions: rhesus monkey, in vivo, 2 h
# [31] = Drug uptake in SB612111-pretreated monkey hypothalamus at 4.92 to 6.6 mCi, iv administered at 10 mins post SB612111-treatment measured from 10 to 120 mins by PET imaging analysis; type: ADME, organism-based, Macaca mulatta; conditions: rhesus monkey, in vivo
# [32] = Drug uptake in SB612111-pretreated monkey lateral temporal cortex at 4.92 to 6.6 mCi, iv administered at 10 mins post SB612111-treatment measured from 10 to 120 mins by PET imaging analysis; type: ADME, organism-based, Macaca mulatta; conditions: rhesus monkey, in vivo
# [33] = Drug uptake in monkey caudate at 4.92 to 6.6 mCi, iv administered as bolus dose measured at 120 mins by PET imaging analysis; type: ADME, organism-based, Macaca mulatta, Caudate nucleus; conditions: rhesus monkey, in vivo, 2 h
# [34] = Lipophilicity, log D of the compound by radiometric method; type: physicochemical; conditions: octanol/water
# Outline: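 log D at pH 7.4 measured radiometrically on the carbon-11-labelled form of the ligand. Six determinations, reported as mean ± SD.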
# [35] = Lipophilicity, log D of the compound by shake flask method; type: physicochemical; conditions: octanol/water
# Outline: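 Shake-flask log D at pH 7.4 on the nonradioactive compound. Each enantiomer was measured.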
# Nociceptin receptor = Nociceptin receptor (Homo sapiens, UniProt P41146); test: Displacement of [3H]nociceptin from human recombinant NOP receptor expressed in CHO cells after 60 mins by microbeta scintillation counting; type: cell-based
# Nociceptin receptor, sequence (P41146 whole entry): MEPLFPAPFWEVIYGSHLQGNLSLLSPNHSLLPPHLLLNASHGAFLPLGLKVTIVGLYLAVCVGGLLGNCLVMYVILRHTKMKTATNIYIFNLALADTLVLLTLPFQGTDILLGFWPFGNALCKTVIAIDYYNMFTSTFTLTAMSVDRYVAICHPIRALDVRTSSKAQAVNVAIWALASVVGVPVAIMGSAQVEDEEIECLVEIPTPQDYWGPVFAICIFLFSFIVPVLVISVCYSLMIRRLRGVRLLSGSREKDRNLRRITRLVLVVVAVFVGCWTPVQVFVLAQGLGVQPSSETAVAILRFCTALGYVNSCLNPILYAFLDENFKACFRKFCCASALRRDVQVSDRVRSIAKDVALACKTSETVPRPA
compound,measurement,setting,value
[11CH3]NC(=O)[C@@H](Cc1ccccc1Cl)CN1CCC2(CC1)OCCc1cc(F)sc12,Drug uptake,[1],Active
same,Drug uptake,[2],Not Active
same,Drug uptake,[3],Not Active
same,Drug uptake,[4],Active
same,Drug uptake,[5],Active
same,Drug uptake,[6],Not Active
same,Drug uptake,[7],Active
same,Drug uptake,[8],Active
same,Drug uptake,[9],Active
same,Drug uptake,[10],Not Active
same,Drug uptake,[11],Not Active
same,Drug uptake,[12],Not Active
same,Drug uptake,[13],Not Active
same,Drug uptake,[14],Not Active
same,Drug uptake,[15],Active
same,Drug uptake,[16],Active
same,Drug uptake,[17],Active
same,Drug uptake,[18],Not Active
same,Drug uptake,[19],Not Active
same,Drug uptake,[20],Active
CC(C)N(C)C(=O)[C@@H](Cc1ccccc1F)CN1CCC2(CC1)OCCc1cc(F)sc12,SUV,Brain [21],453%
same,Drug uptake,Brain [22],Active
same,Drug uptake,Brain [23],Not Active
CC(C)N([11CH3])C(=O)[C@@H](Cc1ccccc1F)CN1CCC2(CC1)OCCc1cc(F)sc12,Drug uptake,[1],Active
same,Drug uptake,[24],Not Active
same,Drug uptake,[25],Not Active
same,Drug uptake,[26],Not Active
same,Drug uptake,[4],Active
same,Drug uptake,[27],Not Active
same,Drug uptake,[5],Active
same,Drug uptake,[7],Active
same,Drug uptake,[8],Active
same,Drug uptake,[9],Active
same,Drug uptake,[28],Not Active
same,Drug uptake,[29],Not Active
same,Drug uptake,[15],Active
same,Drug uptake,[16],Active
same,Drug uptake,[17],Active
same,Drug uptake,[30],Not Active
same,Drug uptake,[31],Not Active
same,Drug uptake,[32],Not Active
same,Drug uptake,[20],Active
same,Drug uptake,[33],Not Active
CNC(=O)[C@@H](Cc1ccccc1Cl)CN1CCC2(CC1)OCCc1cc(F)sc12,SUV,Brain [21],280%
same,Drug uptake,Brain [22],Active
same,Drug uptake,Brain [23],Not Active
CNC(=O)[C@@H](Cc1ccccc1F)CN1CCC2(CC1)OCCc1cc(F)sc12 [NOP-1A],logD,[34],3.41
same,SUV,Brain [21],280%
same,Drug uptake,Brain [22],Active
same,Drug uptake,Brain [23],Not Active
CNC(=O)[C@H](Cc1ccccc1Cl)CN1CCC2(CC1)OCCc1cc(F)sc12,logD,[35],3.9
NC(=O)[C@@H](Cc1ccccc1Cl)CN1CCC2(CC1)OCCc1cc(F)sc12,Ki,Nociceptin receptor,0.101 nM
NC(=O)[C@H](Cc1ccccc1Cl)CN1CCC2(CC1)OCCc1cc(F)sc12,Ki,Nociceptin receptor,17.1 nM
CC(C)N(C)C(=O)[C@H](Cc1ccccc1F)CN1CCC2(CC1)OCCc1cc(F)sc12,logD,[35],4.47
